Measurements as given in ChEMBL document CHEMBL3297709, “High affinity ligands and potent antagonists for the α1D-adrenergic receptor. Novel 3,8-disubstituted [1]benzothieno[3,2-d]pyrimidine derivatives” (Eur J Med Chem, 2014).

Experiments:
[1] = molecular target: T1, Alpha-1D adrenergic receptor (Homo sapiens, UniProt P25100); assay: Displacement of [125I]BE2254 from human alpha1d receptor expressed in HEK293 cells; assay type: cell-based
T1 sequence (P25100 whole entry): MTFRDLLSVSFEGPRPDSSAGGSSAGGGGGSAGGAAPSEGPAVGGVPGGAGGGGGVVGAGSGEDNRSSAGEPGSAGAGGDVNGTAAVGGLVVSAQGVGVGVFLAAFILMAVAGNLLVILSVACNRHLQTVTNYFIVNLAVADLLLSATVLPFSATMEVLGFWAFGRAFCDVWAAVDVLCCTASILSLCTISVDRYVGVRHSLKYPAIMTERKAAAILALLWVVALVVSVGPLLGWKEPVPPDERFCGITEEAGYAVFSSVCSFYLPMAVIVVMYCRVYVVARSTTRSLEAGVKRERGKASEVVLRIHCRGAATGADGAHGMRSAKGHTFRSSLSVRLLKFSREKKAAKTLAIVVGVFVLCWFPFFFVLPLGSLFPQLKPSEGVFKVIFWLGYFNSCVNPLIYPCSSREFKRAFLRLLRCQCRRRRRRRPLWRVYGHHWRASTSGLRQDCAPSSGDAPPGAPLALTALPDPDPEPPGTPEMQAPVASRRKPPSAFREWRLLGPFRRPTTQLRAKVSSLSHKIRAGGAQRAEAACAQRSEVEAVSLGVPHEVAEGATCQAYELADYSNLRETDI
Summary of the method: (§1)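 Membranes from HEK293 cells stably transfected with human α1A, α1B or α1D receptor cDNA, selected under 400 µg/mL geneticin. Competition against 50 pM [125I]BE2254; nonspecific binding defined with 10 µM phentolamine. Curves fitted by nonlinear regression. Mean ± SE of three experiments run in duplicate.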

[2] = molecular target: T2, Alpha-1B adrenergic receptor (Homo sapiens, UniProt P35368); assay: Displacement of [125I]BE2254 from human alpha1b receptor expressed in HEK293 cells; assay type: cell-based; summary of the method: as §1
T2 sequence (P35368 whole entry): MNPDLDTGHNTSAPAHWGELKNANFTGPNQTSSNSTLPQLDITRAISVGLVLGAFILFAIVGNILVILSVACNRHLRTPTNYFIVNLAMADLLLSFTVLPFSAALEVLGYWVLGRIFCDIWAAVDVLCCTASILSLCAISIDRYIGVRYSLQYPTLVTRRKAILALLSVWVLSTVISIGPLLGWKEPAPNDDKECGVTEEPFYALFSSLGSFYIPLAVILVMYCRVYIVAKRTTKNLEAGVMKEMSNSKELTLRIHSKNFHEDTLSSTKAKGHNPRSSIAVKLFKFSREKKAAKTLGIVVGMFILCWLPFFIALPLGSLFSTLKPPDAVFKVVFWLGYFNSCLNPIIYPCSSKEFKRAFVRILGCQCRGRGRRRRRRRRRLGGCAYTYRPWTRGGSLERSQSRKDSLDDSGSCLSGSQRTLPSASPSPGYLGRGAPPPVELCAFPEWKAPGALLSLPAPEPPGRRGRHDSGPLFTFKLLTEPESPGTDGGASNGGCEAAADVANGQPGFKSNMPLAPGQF

[3] = molecular target: T3, Alpha-1A adrenergic receptor (Homo sapiens, UniProt P35348); assay: Displacement of [125I]BE2254 from human alpha1a receptor expressed in HEK293 cells; assay type: cell-based; summary of the method: as §1
T3 sequence (P35348 whole entry): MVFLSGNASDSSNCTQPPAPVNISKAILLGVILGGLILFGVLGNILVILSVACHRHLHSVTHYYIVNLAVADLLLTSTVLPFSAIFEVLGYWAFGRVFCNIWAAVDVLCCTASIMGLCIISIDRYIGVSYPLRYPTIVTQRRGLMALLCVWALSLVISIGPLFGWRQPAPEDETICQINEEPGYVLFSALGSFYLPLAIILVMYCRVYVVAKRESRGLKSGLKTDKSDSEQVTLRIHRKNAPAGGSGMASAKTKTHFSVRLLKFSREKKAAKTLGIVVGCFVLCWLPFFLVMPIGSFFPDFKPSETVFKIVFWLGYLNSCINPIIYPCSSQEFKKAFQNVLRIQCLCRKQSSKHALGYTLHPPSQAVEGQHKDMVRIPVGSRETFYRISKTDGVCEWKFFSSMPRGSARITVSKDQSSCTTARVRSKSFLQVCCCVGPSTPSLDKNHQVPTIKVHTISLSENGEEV

[4] = molecular target: T4, Alpha-1B adrenergic receptor (Rattus norvegicus) (UniProt P15823); assay: Antagonist activity at alpha1B adrenoceptor in Wistar rat spleen assessed as decrease in phenylephrine induced contractions at 0.1 uM; parameters: scale not given: the % may be the effect or the level left
T4 sequence (whole entry): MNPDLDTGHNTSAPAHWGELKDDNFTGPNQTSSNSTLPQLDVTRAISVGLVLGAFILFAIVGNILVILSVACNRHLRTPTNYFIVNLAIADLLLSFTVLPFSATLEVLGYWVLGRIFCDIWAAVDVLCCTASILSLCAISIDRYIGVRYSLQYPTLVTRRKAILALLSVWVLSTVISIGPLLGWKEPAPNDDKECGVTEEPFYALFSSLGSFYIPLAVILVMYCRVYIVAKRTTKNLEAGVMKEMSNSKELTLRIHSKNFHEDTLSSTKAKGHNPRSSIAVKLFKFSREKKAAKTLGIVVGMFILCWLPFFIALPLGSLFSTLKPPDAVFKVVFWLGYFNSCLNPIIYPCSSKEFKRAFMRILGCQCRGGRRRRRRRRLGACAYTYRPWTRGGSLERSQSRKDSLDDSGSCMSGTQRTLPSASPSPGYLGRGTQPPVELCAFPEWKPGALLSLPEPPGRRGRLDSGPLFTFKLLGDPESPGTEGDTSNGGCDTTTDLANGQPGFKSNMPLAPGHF
Summary of the method: (§2)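 Wistar rat spleen strips under 1 g resting tension, equilibrated 2 h, with 4 µM (±)-propranolol to block β-adrenoceptors. Cumulative phenylephrine curves measured isometrically at 30 min intervals, first discarded, second as control. Antagonist incubated 30–60 min before repeat curve. pKb from ED50 dose ratio via pKb = log(DR-1) - log[B]; mean ± SE of 4–5 experiments.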

[5] = molecular target: T5, Alpha-1D adrenergic receptor (Rattus norvegicus) (UniProt P23944); assay: Antagonist activity at alpha1D adrenoceptor in Wistar rat thoracic aorta assessed as noradrenaline induced contractions
T5 sequence (whole entry): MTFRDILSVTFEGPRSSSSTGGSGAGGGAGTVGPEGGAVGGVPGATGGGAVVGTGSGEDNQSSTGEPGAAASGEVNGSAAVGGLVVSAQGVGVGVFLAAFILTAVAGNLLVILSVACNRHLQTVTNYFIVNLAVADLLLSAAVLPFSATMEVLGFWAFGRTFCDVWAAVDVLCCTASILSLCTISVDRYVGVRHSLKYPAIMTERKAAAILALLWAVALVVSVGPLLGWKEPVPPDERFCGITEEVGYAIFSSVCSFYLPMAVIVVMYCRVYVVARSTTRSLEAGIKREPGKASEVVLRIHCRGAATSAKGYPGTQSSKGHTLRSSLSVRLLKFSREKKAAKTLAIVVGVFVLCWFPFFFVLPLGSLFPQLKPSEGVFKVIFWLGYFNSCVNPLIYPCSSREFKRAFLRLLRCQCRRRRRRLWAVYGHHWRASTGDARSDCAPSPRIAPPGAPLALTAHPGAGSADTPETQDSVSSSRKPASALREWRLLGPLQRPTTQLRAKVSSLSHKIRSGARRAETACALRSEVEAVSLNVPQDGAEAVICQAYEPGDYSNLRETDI
Summary of the method: (§3)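 Endothelium-denuded helicoidal thoracic aorta strips (15 x 3 mm) from male Wistar rats, Krebs solution, 1 g tension, ≥2 h equilibration. Cumulative (-)-NA curves recorded isometrically at 1 h intervals, third as control. Antagonist equilibrated 60 min before fourth curve. NA solutions held 0.05% Na2S2O4. pKb = log(DR-1) - log[B]; mean ± SE of 4–5 experiments.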

[6] = molecular target: T5, Alpha-1D adrenergic receptor (Rattus norvegicus); assay: Antagonist activity at alpha1D adrenoceptor in Wistar rat thoracic aorta assessed as decrease in noradrenaline induced contractions at 0.1 uM; parameters: scale not given: the % may be the effect or the level left; summary of the method: as §3
[7] = molecular target: T6, Alpha-1A adrenergic receptor (Rattus norvegicus) (UniProt P43140); assay: Antagonist activity at alpha1A adrenoceptor in Wistar rat vas deferans assessed as decrease in noradrenaline induced contractions at 0.1 uM; parameters: scale not given: the % may be the effect or the level left
T6 sequence (whole entry): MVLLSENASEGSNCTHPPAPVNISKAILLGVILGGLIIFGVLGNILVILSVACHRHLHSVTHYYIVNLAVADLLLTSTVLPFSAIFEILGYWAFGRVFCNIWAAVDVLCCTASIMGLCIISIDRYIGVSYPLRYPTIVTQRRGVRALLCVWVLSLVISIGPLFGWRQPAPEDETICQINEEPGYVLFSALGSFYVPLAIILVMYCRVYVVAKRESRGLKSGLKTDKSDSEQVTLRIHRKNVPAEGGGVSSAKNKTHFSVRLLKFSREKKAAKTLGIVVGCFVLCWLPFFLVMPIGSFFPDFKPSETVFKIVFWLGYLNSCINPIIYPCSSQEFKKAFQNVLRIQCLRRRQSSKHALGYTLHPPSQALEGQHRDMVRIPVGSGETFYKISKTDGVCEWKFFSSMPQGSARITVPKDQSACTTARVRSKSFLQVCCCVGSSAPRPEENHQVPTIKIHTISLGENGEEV
Summary of the method: (§4)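 Male Wistar rat (275-300 g) prostatic vas deferens in 20 mL organ bath, physiological salt solution, 37 °C, 5% CO2:95% O2, pH 7.4. Primed twice with 10 µM (-)-NA, 45 min wash/equilibration, then cumulative (-)-NA curve recorded isotonically. Antagonist incubated 30–60 min before repeat curve. pKb = log(DR-1) - log[B] from ED50 ratio; mean ± SE of 4–5 experiments.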

[8] = molecular target: T4, Alpha-1B adrenergic receptor (Rattus norvegicus); assay: Antagonist activity at alpha1B adrenoceptor in Wistar rat spleen assessed as phenylephrine induced contractions; summary of the method: as §2
[9] = molecular target: T6, Alpha-1A adrenergic receptor (Rattus norvegicus); assay: Antagonist activity at alpha1A adrenoceptor in Wistar rat vas deferens assessed as noradrenaline induced contractions; summary of the method: as §4

Ki [1] [nM] | Ki [2] [nM] | Ki [3] [nM] | Activity [4] [%] | pKb [5] | Activity [6] [%] | Activity [7] [%] | pKb [8] | pKb [9] | SMILES
3.31 | 30.2 | 3.39 | – | – | – | – | – | – | COc1ccccc1N1CCN(CCn2c(C)nc3c(sc4ccc(NC(=O)Cc5ccccc5)cc43)c2=O)CC1
0.575 | 10 | 1.1 | – | – | – | – | – | – | COc1ccccc1N1CCN(CCn2c(=O)[nH]c3c(sc4ccc(NC(=O)c5ccccc5)cc43)c2=O)CC1
5.01 | 38.9 | 3.89 | – | – | – | – | – | – | COc1ccccc1N1CCN(CCn2c(C)nc3c(sc4ccc(NC(=O)c5ccccc5)cc43)c2=O)CC1
0.141 | 0.832 | 0.324 | 100 | 8.64 | 100 | 100 | 7.94 | 7.7 | COc1ccccc1N1CCN(CCn2c(=O)[nH]c3c(sc4ccc(NC(=O)CCCC(=O)NCc5ccccc5)cc43)c2=O)CC1
0.912 | 28.2 | 1.48 | – | – | – | – | – | – | COc1ccccc1N1CCN(CCn2c(=O)[nH]c3c(sc4ccc(NC(=O)Cc5ccccc5)cc43)c2=O)CC1
0.372 | 2.69 | 1.1 | – | – | – | – | – | – | COc1ccccc1N1CCN(CCn2c(=O)[nH]c3c(sc4ccc(NC(=O)CCC(=O)NCc5ccccc5)cc43)c2=O)CC1
1.17 | 36.3 | 5.25 | – | – | – | – | – | – | COc1ccccc1N1CCN(CCn2c(=O)[nH]c3c(sc4ccc(NC(=O)CCCCc5ccccc5)cc43)c2=O)CC1
4.07 | 7.41 | 6.92 | – | – | – | – | – | – | COc1ccccc1N1CCN(CCn2c(=O)[nH]c3c(sc4ccc(NC(=O)CCCN(C)Cc5ccccc5)cc43)c2=O)CC1
0.759 | 6.46 | 0.912 | – | – | – | – | – | – | COc1ccccc1N1CCN(CCn2c(C)nc3c(sc4ccc(NC(=O)CCCC(=O)NCCc5ccccc5)cc43)c2=O)CC1
2.29 | 7.59 | 1 | – | – | – | – | – | – | COc1ccccc1N1CCN(CCn2c(C)nc3c(sc4ccc(NC(=O)CCCNC(=O)Cc5ccccc5)cc43)c2=O)CC1
3.24 | 33.9 | 7.08 | – | – | – | – | – | – | COc1ccccc1N1CCN(CCn2c(=O)[nH]c3c(sc4ccc(NC(=O)CCCc5ccccc5)cc43)c2=O)CC1
5.5 | 19.1 | 3.55 | – | – | – | – | – | – | COc1ccccc1N1CCN(CCn2c(C)nc3c(sc4ccc(NC(=O)CCCC(=O)NCc5ccccc5)cc43)c2=O)CC1
1.66 | 1.66 | 1.7 | – | – | – | – | – | – | COc1ccccc1N1CCN(CCn2c(=O)[nH]c3c(sc4ccc(NC(=O)CCCN(C)C)cc43)c2=O)CC1
– | – | – | – | 8.89 | – | – | 8.44 | 8.61 | COc1ccccc1N1CCN(CCn2c(=O)[nH]c3c(sc4ccccc43)c2=O)CC1
0.0562 | 1.91 | 0.933 | 100 | 9.15 | 100 | 90 | 7.77 | 7.82 | COc1ccccc1N1CCN(CCn2c(=O)[nH]c3c(sc4ccc(NC(=O)CCCC(=O)N(C)Cc5ccccc5)cc43)c2=O)CC1
1 | 6.46 | 1.62 | – | – | – | – | – | – | COc1ccccc1N1CCN(CCn2c(=O)[nH]c3c(sc4ccc(NC(=O)CCCC(=O)NCCc5ccccc5)cc43)c2=O)CC1
